Assay outcomes as filed in PubChem BioAssay.
MC4R antagonist: MC4R antagonists of cAMP signaling, primary screen, cell-based, TR-FRET, antagonist arm of biased-ligand search | MC4R-expressing cells, MTII-stimulated cAMP, LANCE TR-FRET | Melanocortin receptor 4 (Homo sapiens), P32245 | actives 0.48% (n = 360,000) | inhibition, % at 6.5 µM;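 active = inhibition above its plate's cutoff, the mean of tested wells on that plate plus 3 SD, cut at about 29% in these data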;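 note: 0% = Melanotan II alone and 100% = Melanotan II plus saturating MCL0020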
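System – human MC4R-expressing U2OS cells · Also added – Melanotan II · Dosing – one concentration, 6.5 µM nominal · Timing – 30-min compound, 1-h challenge, 1-h detection, room temperature · Measured by – Eu-cAMP/anti-cAMP TR-FRET, emission 671 nm · Replicates – singlicate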
SMARCA2 activ: SMARCA2 (BRM) function activators, primary screen, cell-based, luminescence, high throughput. MG213 cells, MMTV-luciferase reporter, dexamethasone, overnight. activation, % at 9.1 µM. actives 1% (n = 370,000). AID 652017, 2013; in the data active = activation above about 7.8%;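 note: 0% = vehicle wells and 100% = reference activator wells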
MPTP block: mitochondrial permeability transition pore inhibitors, primary screen, biochemical, isolated mouse mitochondria, absorbance | Ca2+ swelling absorbance, 30 min | inhibition, % at 10 µM | actives 1.4% (n = 360,000);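 active = inhibition of 50% or more, scaled per plate between neutral and stimulator controls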;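 note: 0% = DMSO wells given calcium and 100% = 1 mM EGTA wells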
MC4R barr agon: MC4R agonists recruiting beta-arrestin, primary screen, cell-based, luminescence, agonist arm of biased-ligand search. U2OS MC4R beta-arrestin complementation; percent of melanotan II response, DMSO zero. actives 0.98% (n = 360,000). Melanocortin receptor 4 (Homo sapiens), P32245. activation, % at 8.9 µM;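 active = activation above a per-plate cutoff, the mean activation of sample wells on that plate plus 3 SD, cut at about 8% in these data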
ATG4B inh: ATG4B protease inhibitors, primary screen, biochemical, fluorescence, uHTS. ATG4B cleavage of LC3-PLA2, NBD-HPC fluorescence, 1 h. actives 0.51% (n = 340,000). inhibition, % at 8.33 µM. Cysteine protease ATG4B (Homo sapiens), Q9Y4P1; in the data active = inhibition above about 40%
Target sequence (Q9Y4P1 whole entry, looked up): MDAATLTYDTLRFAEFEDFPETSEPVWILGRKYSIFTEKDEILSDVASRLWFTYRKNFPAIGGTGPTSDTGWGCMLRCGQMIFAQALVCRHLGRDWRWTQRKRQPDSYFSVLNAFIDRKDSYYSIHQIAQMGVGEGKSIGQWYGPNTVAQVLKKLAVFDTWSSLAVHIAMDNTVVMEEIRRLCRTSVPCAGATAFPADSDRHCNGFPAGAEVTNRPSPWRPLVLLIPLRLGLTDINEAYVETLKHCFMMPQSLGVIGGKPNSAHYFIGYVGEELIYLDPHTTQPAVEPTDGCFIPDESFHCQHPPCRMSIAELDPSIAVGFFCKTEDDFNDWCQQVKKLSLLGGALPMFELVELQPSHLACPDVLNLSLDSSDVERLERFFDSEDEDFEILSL
The depositor's hits bear a star; . = no result given; ! = a repeat was not active. Rows were chosen to be rich in hits. Some 4.1% of all compounds tested hit in one or more screens of this group.

SMILES	MC4R antagonist	SMARCA2 activ	MPTP block	MC4R barr agon	ATG4B inh
CCCCCCCCN1C(=O)[C@@H](CC(=O)N2CCN(C(=O)OCC)CC2)C[C@@]2(C(=O)OC)C1=C[C@H](COCc1ccccc1)O[C@@H]2C	.	-4	.	.	.
COC(=O)[C@]12C[C@H](CC(=O)NCc3cccs3)C(=O)N(CCC3=CCCCC3)C1=C[C@H](C1CCCC1)O[C@@H]2C	.	-1	.	.	.
COc1ccc(C(=O)CNc2ccccc2CO)cc1	10	2	1	-1	-4
Cc1ccc(C(=O)CC(Nc2ccc(F)cc2)c2ccccc2)cc1 (stereo not given)	2	-1	3	8.9*	10
CCC(C)c1ccccc1NC(=O)CN(C)CCOc1ccc(Cl)cc1 (stereo not given)	18	-2	2	8.6*	6
OCCN1CCN(C2CCC(c3ccc(F)cc3)c3ccc(F)cc32)CC1 (stereo not given)	6	-4	-3	9.0*	-3
CCOc1ccc(C2=Nc3ccc(Br)cc3C(c3ccc(N4CCOCC4)cc3)=NN2)cc1	6	1	2	-2	-4
C[C@@H]1OC(C2CCCCC2)N(C)[C@H]2C[C@H]3c4[nH]c5c(-c6ccccc6)cccc5c4CCN3C(=O)[C@@H]12 (stereo not given in full)	.	-3	.	.	.
CC(C)(C)c1ccc(-c2nnc(SCC(=O)Nc3cccc4ccccc34)n2Cc2ccco2)cc1	.	-5	.	.	.
CCSc1nc(N)c(C#N)c(-c2ccccc2Cl)c1C#N	-4	-3	1	1	-3
O=C(O)C1CC=CCC1C(=O)N1CCN(c2nc(-c3ccccc3Cl)c3cc(Br)ccc3n2)CC1 (stereo not given)	23	-7	13	1	0
Cc1ccccc1Cn1cc(COC(=O)NCC(C)C)nn1	.	0	.	.	.
CC1=CC2C(C(O)CC3(C)C2CC(C)C32OCOC23COCO3)C2(C)C/C(=C\O)C(=O)C=C12 (stereo not given)	26	-8	-1	29*	-1
CC(C)CNC(=O)COC(=O)c1c2c(nc3ccccc13)/C(=C/c1cccs1)CC2	17	1	1	9.5*	0
C/C(=N\NC(=O)Cn1c(C)nc2ccccc21)c1cccs1	0	-3	4	1	2
Cc1ccc([N+](=O)[O-])cc1N=Nc1c(C)[nH]n(C(N)=S)c1=O	17	-3	6	-1	-7
Cc1c(Br)c(O)c(Br)c(O)c1/C=N/n1c(-c2ccccc2)n[nH]c1=S	3	.	0	-1	69*
CC(C)(C)NC(=O)NC(=O)COC(=O)c1ccc(OC(F)(F)F)cc1	1	-2	3	8.4*	-10
CC(=O)Nc1cccc(OCC(O)Cn2c(C)nc3ccccc32)c1 (stereo not given)	-4	-2	4	3	-5
S=C(N/N=C/c1ccc(Cl)c(Cl)c1)Nc1ccccc1Cl	-6	1	10	9.3*	-6
O=C(COC(=O)c1cc(C(F)(F)F)cc(C(F)(F)F)c1)NCc1ccc(Cl)cc1	-1	-2	1	8.7*	-1
COc1ccc(C2=CC3=C(Br)C(=O)C(C)(OC(=O)c4ccco4)C(=O)C3=CO2)cc1 (stereo not given)	12	.	3	-1	82*
COC(=O)[C@]12C[C@H](CC(=O)N3CCN(C(=O)C4CC4)CC3)C(=O)N(Cc3cccc4ccccc34)C1=C[C@H](C(C)C)O[C@@H]2C1CC1	.	-2	.	.	.
COc1ccccc1N1CCN(c2nc(C)nc3c2oc2ccccc23)CC1	-18	-3	0	-1	45*
NS(=O)(=O)c1cccc(NC(=O)CSc2nn(-c3ccccc3)c(=S)s2)c1	6	-3	10	-1	-6
SMILES	MC4R antagonist	SMARCA2 activ	MPTP block	MC4R barr agon	ATG4B inh
Cc1ccc2c(c1)C(c1ccc(N3CCOCC3)cc1)=NNC(c1cccs1)=N2	-1	-1	1	-3	13
CC(C)c1ccc(O)c(NC(=S)NC(=O)c2ccc3c(c2)OCO3)c1	-5	5	1	11*	24
NCCCC[C@H]1NC(=O)[C@H](CCC(=O)O)NC(=O)c2cc([N+](=O)[O-])cc(I)c2OCC[C@@H](C(N)=O)NC1=O	.	.	.	.	44*
CC1CCOC2(O1)C(=O)Nc1ccccc12 (stereo not given)	2	-4	2	-1	-1
COC(=O)[C@]12C[C@H](CC(=O)NCc3cccc(C(F)(F)F)c3)C(=O)N(Cc3ccc4c(c3)OCO4)C1=C[C@H](C(C)(C)C)O[C@@H]2C	.	-4	.	.	.
Oc1ccc(Cl)cc1Nc1nc(NCC2CCCO2)c2ccccc2n1 (stereo not given)	6	-1	7	12*	11
O=C(C[C@H]1C/C=C\C[C@H](NC(=O)OCC2c3ccccc3-c3ccccc32)C(=O)O[C@H](c2ccccc2)CNC1=O)N[C@H](CO)Cc1ccccc1	0	.	-2	26*	-3
CC(/C=N/NC(=O)c1cc(-c2ccc(C)o2)[nH]n1)=C\c1ccccc1	2	-2	6	9.2*	-4
CC1(C)CC(=Cc2ccccc2[N+](=O)[O-])C(=O)c2ccccc21	14	7.9*	1	0	.
COC(=O)[C@]12C[C@H](CC(=O)NCc3cccs3)C(=O)N(Cc3ccco3)C1=C[C@H](COCc1ccccc1)O[C@@H]2C	.	-3	.	.	.
O=C(/C=C/c1ccccc1)OCC(=O)c1c[nH]c2ccccc12	3	-3	-3	9.3*	12
COc1ccccc1/C=C\C=N\n1c(-c2ccc(Cl)cc2)n[nH]c1=S	8	0	3	8.9*	4
COC(=O)c1ccc(CNC(=O)COC(=O)/C=C/c2cccc(OC)c2)cc1	1	1	0	0	.
COc1ccc(/C=N/N2CCOCC2)cc1COc1ccc(Cl)cc1	-5	7.9*	-1	1	-4
COc1cc(/C=C/C(=O)OCC(=O)Nc2cc(S(=O)(=O)N(C)C)ccc2Cl)ccc1O	14	3	0	8.9*	-5
C#CCOCCOCCOCCNc1nc(N2CCN(C(=O)CCCCCCCCCCNC(=O)[C@H](CCCCN)n3cc(C)nn3)CC2)nc(N2CCN(C(=O)CCCCCCCCCCNC(=O)[C@@H]([C@H](C)CC)n3cc(CCCCCN)nn3)CC2)n1	52*	.	-9	-1	.
COc1ccc(-n2c(C)cc(=O)c3c2CC(C)(C)CC3=O)cc1	1	7.9*	1	-2	-11
CN(c1ccccc1)S(=O)(=O)c1ccc(Cl)c(C(=O)Nc2ccc(N3CCOCC3)cc2)c1	2	-1	0	6	-6
O=C(CSc1nnc(-c2ccccc2)n1-c1ccc(Cl)cc1)Nc1ccccc1-c1ccccc1	.	-6	.	.	.
O=C(CSc1nnc(-c2ccc(O)cc2)o1)N1CCOCC1	-10	-1	1	-1	-10
COc1ccc(NC(=O)CSc2nnc(Cn3cnc([N+](=O)[O-])n3)n2C)cc1	5	11*	1	-3	2
